{
  "source": "paper PMC7901021",
  "about": "(ACS chemical biology, 2021)",
  "key": {"MONOMAC6 and NB4 cells": {"test_system": "MONOMAC6 and NB4 cells", "conditions": "cited from earlier work"}, "FTO [1]": {"target": "T1, FTO (Homo sapiens, UniProt Q9C0B1)", "T1 sequence (Q9C0B1 whole entry)": "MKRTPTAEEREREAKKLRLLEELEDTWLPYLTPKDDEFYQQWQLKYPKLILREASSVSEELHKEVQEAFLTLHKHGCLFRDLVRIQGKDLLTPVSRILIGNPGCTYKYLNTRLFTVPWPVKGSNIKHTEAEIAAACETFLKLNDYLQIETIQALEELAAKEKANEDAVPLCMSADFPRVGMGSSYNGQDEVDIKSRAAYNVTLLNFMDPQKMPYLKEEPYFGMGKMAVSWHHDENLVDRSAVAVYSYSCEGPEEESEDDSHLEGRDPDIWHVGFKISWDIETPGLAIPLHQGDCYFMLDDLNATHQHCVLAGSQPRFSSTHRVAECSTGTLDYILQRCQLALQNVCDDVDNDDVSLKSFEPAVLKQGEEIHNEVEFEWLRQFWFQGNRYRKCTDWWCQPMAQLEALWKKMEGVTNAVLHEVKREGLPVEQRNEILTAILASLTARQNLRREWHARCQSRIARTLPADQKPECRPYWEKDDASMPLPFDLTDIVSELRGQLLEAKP", "conditions": "read-out: reported IC50 against FTO; cited from earlier work"}, "ALKBH5 [2]": {"target": "T2, ALKBH5 (Homo sapiens, UniProt Q6P6C2)", "T2 sequence (Q6P6C2 whole entry)": "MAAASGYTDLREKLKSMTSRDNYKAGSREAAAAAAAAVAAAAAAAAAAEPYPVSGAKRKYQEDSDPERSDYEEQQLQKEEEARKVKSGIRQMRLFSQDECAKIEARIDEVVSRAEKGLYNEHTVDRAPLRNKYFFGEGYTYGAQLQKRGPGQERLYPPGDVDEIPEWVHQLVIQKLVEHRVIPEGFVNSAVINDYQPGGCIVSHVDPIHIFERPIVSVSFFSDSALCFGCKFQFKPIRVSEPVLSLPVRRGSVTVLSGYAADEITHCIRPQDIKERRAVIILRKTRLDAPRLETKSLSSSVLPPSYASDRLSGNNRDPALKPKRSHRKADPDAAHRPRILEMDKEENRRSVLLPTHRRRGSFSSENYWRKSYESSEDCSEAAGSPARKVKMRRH", "conditions": "cited from earlier work"}, "[3]": {"assay": "precipitation in assay buffer", "format": "physicochemical", "conditions": "dose response could not be determined"}, "FTO [4]": {"target": "T1, FTO", "assay": "m6A7-Broccoli fluorescence enzymatic inhibition assay", "format": "biochemical", "conditions": "for preference for FTO over ALKBH5: FTO vs ALKBH5 IC50"}, "FTO [5]": {"target": "T1, FTO", "assay": "steady-state inhibition kinetics", "format": "biochemical", "conditions": "vmax independent of inhibitor concentration; substrate 0-10 μM"}, "[6]": {"test_system": "TS576 patient-derived GSC neurospheres", "assay": "neurosphere formation assay", "format": "cell-based, human", "conditions": "2 days"}, "[7]": {"test_system": "GSC-23 patient-derived GSC neurospheres", "assay": "neurosphere formation assay", "format": "cell-based, human", "conditions": "GSC-23, 20 μM, 2 days", "how_it_was_run": "(§1)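 Neurospheres of patient-derived glioblastoma stem cell lines, with normal human neural stem cells run alongside, were exposed to 20 μM test compound for 2 days. Wells were imaged by bright field, and neurosphere size was quantified by image analysis from more than 50 neurospheres per group. Groups were compared by Student's t test.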"}, "[8]": {"test_system": "GBM-6 patient-derived GSC neurospheres", "assay": "neurosphere formation assay", "format": "cell-based, human", "conditions": "GBM-6, 20 μM, 2 days", "how_it_was_run": "as §1"}, "[9]": {"test_system": "healthy human neural stem cells (hNSCs) neurospheres", "assay": "neurosphere formation assay", "format": "cell-based", "conditions": "20 μM", "how_it_was_run": "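Normal human neural stem cells were grown as neurospheres and treated with the test compound at 20 μM for 2 days. Neurospheres were imaged by bright field and sized by ImageJ, with more than 50 neurospheres per group. Comparisons by Student's t test.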"}, "[10]": {"test_system": "m6A mRNA levels in TS576 cells", "assay": "m6A dot blot assay of purified mRNA", "format": "cell-based, human", "conditions": "30 μM, does not distinguish m6A and m6Am", "how_it_was_run": "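TS576 patient-derived GSCs were treated with the test compound or DMSO, and mRNA was purified from them. m6A in the mRNA was assessed by dot blot. shControl versus shFTO knockdown in TS576 served as the reference for m6A change.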"}, "[11]": {"test_system": "m6A and m6Am levels in GSCs", "assay": "quantification of m6A and m6Am by HPLC-MS/MS/MS", "format": "cell-based, human"}, "ALKBH5 [12]": {"target": "T2, ALKBH5", "assay": "m6A7-Broccoli fluorescence enzymatic inhibition assay", "format": "biochemical", "conditions": "for selectivity between FTO and ALKBH5 (in words): comparison of IC50 toward both demethylases"}, "[13]": {"test_system": "orthotopically transplanted GSC tumors", "conditions": "cited from earlier work"}},
  "data": [
    {"compound": "Cc1noc(C)c1-c1cc(Cl)c(Nc2ccccc2C(=O)O)c(Cl)c1", "note": "[FB23]", "values": [
      {"measurement": "cellular uptake", "setting": "MONOMAC6 and NB4 cells", "result": "poor cellular uptake"}
    ]},
    {"compound": "Cc1noc(C)c1-c1cc(Cl)c(Nc2ccccc2C(=O)NO)c(Cl)c1", "note": "[FB23–2]", "values": [
      {"measurement": "IC50", "setting": "FTO [1]", "result": 2.6, "unit": "µM"},
      {"measurement": "inhibition of FTO at 50 μM (stated as selectivity against ALKBH5)", "setting": "ALKBH5 [2]", "result": "little to no inhibition"},
      {"measurement": "cellular concentration relative to FB23", "setting": "MONOMAC6 and NB4 cells; MONOMAC6 and NB4 cells", "result": "3−10 ×"}
    ]},
    {"compound": "COc1ncc(-c2cccc(OCc3ccccc3)c2)cn1", "note": "[FTO-03]", "values": [
      {"measurement": "precipitation in assay buffer", "setting": "[3]", "result": "significant precipitation"}
    ]},
    {"compound": "COc1ncc(-c2ccc3nc(N)sc3c2)cn1", "note": "[FTO-04]", "values": [
      {"measurement": "potency toward FTO relative to MA", "setting": "FTO [4]; ratio of IC50 to MA (12.5 μM)", "result": "approximately 4 ×"},
      {"measurement": "mechanism of inhibition", "setting": "FTO [5]", "result": "competitive mechanism of inhibition"},
      {"measurement": "size of neurospheres", "setting": "[6]; TS576, 20 μM", "result": "significantly decrease the size of neurospheres"},
      {"measurement": "size of neurospheres vs vehicle control", "setting": "[6]; TS576, 30 μM", "result": "significant reduction in size of the neurospheres"},
      {"measurement": "size of neurospheres", "setting": "[7]", "result": "significantly decrease the size of neurospheres"},
      {"measurement": "size of neurospheres", "setting": "[8]", "result": "significantly decrease the size of neurospheres"},
      {"measurement": "size of neurospheres", "setting": "[9]", "result": "no alteration in neurosphere size"},
      {"measurement": "m6A mRNA levels relative to DMSO control (dot blot)", "setting": "[10]", "result": "increased"},
      {"measurement": "increase in m6A levels relative to DMSO control", "setting": "[11]", "result": "~ 1.4 ×"},
      {"measurement": "increase in m6Am levels relative to DMSO control", "setting": "[11]", "result": "~ 3.2 ×"}
    ]},
    {"compound": "COc1ccc2cc(-c3cncnc3)ccc2c1", "note": "[FTO-05]", "values": [
      {"measurement": "preference for FTO over ALKBH5", "setting": "FTO [4]", "result": "≥ 5", "unit": "fold"},
      {"measurement": "IC50", "setting": "ALKBH5 [12]", "result": "> 40", "unit": "µM"},
      {"measurement": "inhibition of ALKBH5 at the highest concentration measured", "setting": "ALKBH5 [12]", "result": "no measurable inhibition"}
    ]},
    {"compound": "COc1ncc(-c2ccc(CO)c(OC)c2)cn1", "note": "[FTO-06]", "values": [
      {"measurement": "preference for FTO over ALKBH5", "setting": "FTO [4]", "result": "≥ 5", "unit": "fold"}
    ]},
    {"compound": "Cc1ccc2cc(-c3cncnc3)ccc2n1", "note": "[FTO-07]", "values": [
      {"measurement": "inhibition of ALKBH5 at the highest concentration measured", "setting": "ALKBH5 [12]", "result": "no measurable inhibition"}
    ]},
    {"compound": "COc1ccc2cc(-c3cnc(OC)nc3)ccc2c1", "note": "[FTO-08]", "values": [
      {"measurement": "selectivity between FTO and ALKBH5 (in words)", "setting": "ALKBH5 [12]", "result": "equivalent inhibitors toward both demethylases"}
    ]},
    {"compound": "Nc1ncc(-c2cccc(Nc3ccccc3)c2)cn1", "note": "[FTO-09]", "values": [
      {"measurement": "potency toward ALKBH5 over FTO", "setting": "ALKBH5 [12]; ALKBH5 vs FTO IC50", "result": "~10", "unit": "times"},
      {"measurement": "selectivity between FTO and ALKBH5 (in words)", "setting": "ALKBH5 [12]", "result": "distinct preference toward ALKBH5 over FTO"}
    ]},
    {"compound": "Nc1ncc(-c2ccc3cc(O)ccc3c2)cn1", "note": "[FTO-10]", "values": [
      {"measurement": "selectivity between FTO and ALKBH5 (in words)", "setting": "ALKBH5 [12]", "result": "equivalent inhibitors toward both demethylases"}
    ]},
    {"compound": "COc1ncc(-c2ccc3nc(C)ccc3c2)cn1", "note": "[FTO-11]", "values": [
      {"measurement": "selectivity between FTO and ALKBH5 (in words)", "setting": "ALKBH5 [12]", "result": "equivalent inhibitors toward both demethylases"}
    ]},
    {"compound": "COc1ccc2cc(-c3cnc(N)nc3)ccc2c1", "note": "[FTO-12]", "values": [
      {"measurement": "preference for FTO over ALKBH5", "setting": "FTO [4]", "result": "≥ 5", "unit": "fold"},
      {"measurement": "IC50", "setting": "ALKBH5 [12]", "result": "> 40", "unit": "µM"},
      {"measurement": "inhibition of ALKBH5 at the highest concentration measured", "setting": "ALKBH5 [12]", "result": "no measurable inhibition"}
    ]},
    {"compound": "Nc1ncc(-c2cccc(OCc3ccccc3)c2)cn1", "note": "[FTO-13]", "values": [
      {"measurement": "selectivity between FTO and ALKBH5 (in words)", "setting": "ALKBH5 [12]", "result": "distinct preference toward ALKBH5 over FTO"}
    ]},
    {"compound": "COCCNc1ncc(-c2ccc3cc(OC)ccc3c2)cn1", "note": "[FTO-15]", "values": [
      {"measurement": "precipitation in assay buffer", "setting": "[3]", "result": "significant precipitation"}
    ]},
    {"compound": "COCCNc1ncc(-c2ccc(OCc3ccccc3)cc2)cn1", "note": "[FTO-18]", "values": [
      {"measurement": "inhibition of ALKBH5 at the highest concentration measured", "setting": "ALKBH5 [12]", "result": "no measurable inhibition"}
    ]},
    {"compound": "COCCNc1ncc(-c2ccc3nc(C)ccc3c2)cn1", "note": "[FTO-19]", "values": [
      {"measurement": "selectivity between FTO and ALKBH5 (in words)", "setting": "ALKBH5 [12]", "result": "equivalent inhibitors toward both demethylases"}
    ]},
    {"compound": "COCCNc1ncc(-c2ccc(CO)c(OC)c2)cn1", "note": "[FTO-20]", "values": [
      {"measurement": "preference for FTO over ALKBH5", "setting": "FTO [4]", "result": "≥ 5", "unit": "fold"}
    ]},
    {"compound": "Cc1ccc(Cl)c(Nc2ccccc2C(=O)O)c1Cl", "note": "[MA, meclofenamic acid]", "values": [
      {"measurement": "inhibition of FTO at 50 μM (stated as selectivity against ALKBH5)", "setting": "ALKBH5 [2]", "result": "little to no inhibition"},
      {"measurement": "lifespan", "setting": "[13]; intracranial GSC xenograft mice", "result": "prolong lifespan"},
      {"measurement": "tumor progression in vivo", "setting": "[13]; orthotopically transplanted GSC tumors", "result": "prevented tumor progression in vivo"}
    ]}
  ]
}
